Reference: ChEMBL document CHEMBL3259516, “Structure-based design and synthesis of bicyclic fused-pyridines as MEK inhibitors” (Bioorg Med Chem Lett, 2014)

Legend:
[1] = biological target: T1, Dual specificity mitogen-activated protein kinase kinase 1 (Homo sapiens, UniProt Q02750); test: Inhibition of MEK1 (unknown origin)
[2] = Clearance in human liver microsomes; type: ADME; conditions: read-out: CLH
[3] = Cmax in rat at 5 mg/kg, po; type: ADME, organism-based; parameters: dose 5 mg/kg, route oral; conditions: in vivo
[4] = Inhibition of CYP450 (unknown origin) up to 50 uM; type: ADME; conditions: human
[5] = Oral bioavailability in beagle dog at 1 mg/kg; type: ADME, organism-based, Canis lupus familiaris; conditions: in vivo
[6] = Half life in beagle dog at 1 mg/kg, iv; type: ADME, organism-based, Canis lupus familiaris; parameters: dose 1 mg/kg, route intravenous; conditions: in vivo
[7] = Cmax in beagle dog at 1 mg/kg, po; type: ADME, organism-based, Canis lupus familiaris; parameters: dose 1 mg/kg, route oral; conditions: in vivo
Mus musculus = test: Toxicity in mouse xenografted with human COLO205 cells assessed as change in body weight at 3 mg/kg, po qd for 14 days; type: organism-based, COLO 205; parameters: dose 3 mg/kg, route oral; conditions: in vivo, 336 h
Procedure, shortened: (§1)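 Human colorectal Colo-205 xenografts in mice; test agent given by oral gavage at 3.0 mg/kg once daily for 14 days. Tumor growth inhibition scored relative to control, and body weight followed in all animals throughout the study.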

[8] = Half life in rat at 5 mg/kg, po; type: ADME, organism-based; parameters: dose 5 mg/kg, route oral; conditions: in vivo
[9] = Clearance in rat liver microsomes; type: ADME; conditions: read-out: CLH
[10] = AUC in rat at 5 mg/kg, po; type: ADME, organism-based; parameters: dose 5 mg/kg, route oral; conditions: plasma
[11] = Half life in beagle dog at 1 mg/kg, po; type: ADME, organism-based, Canis lupus familiaris; parameters: dose 1 mg/kg, route oral; conditions: in vivo
[12] = Plasma protein binding in human; type: ADME, cell-free; conditions: read-out: PPB (converted)
[13] = AUC in beagle dog at 1 mg/kg, iv; type: ADME, organism-based, Canis lupus familiaris; parameters: dose 1 mg/kg, route intravenous; conditions: plasma
COLO 205 = test: Antitumor activity against human COLO205 cells xenografted in mouse assessed as tumor growth inhibition at 3 mg/kg, po qd for 14 days relative to control; type: functional; conditions: COLO 205, 336 h, read-out: TGI; procedure, shortened: as §1
[14] = AUC in beagle dog at 1 mg/kg, po; type: ADME, organism-based, Canis lupus familiaris; parameters: dose 1 mg/kg, route oral; conditions: plasma
[15] = biological target: T1, Dual specificity mitogen-activated protein kinase kinase 1; test: Inhibition of MEK1 in human COLO205 cells; type: cell-based, COLO 205

T1 sequence (Q02750 whole entry): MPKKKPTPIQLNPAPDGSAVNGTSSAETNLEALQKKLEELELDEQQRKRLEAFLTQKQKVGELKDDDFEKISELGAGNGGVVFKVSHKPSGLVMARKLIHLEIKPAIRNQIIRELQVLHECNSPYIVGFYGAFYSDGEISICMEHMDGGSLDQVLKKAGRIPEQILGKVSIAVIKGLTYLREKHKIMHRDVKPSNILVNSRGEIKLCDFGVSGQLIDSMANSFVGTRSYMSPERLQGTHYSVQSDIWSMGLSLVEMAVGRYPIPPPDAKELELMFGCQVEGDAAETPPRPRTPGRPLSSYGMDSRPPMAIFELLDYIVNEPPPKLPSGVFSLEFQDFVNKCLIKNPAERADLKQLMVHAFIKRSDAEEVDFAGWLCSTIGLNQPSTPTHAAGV

**Q.** Which IC50 [1] does the source give for O=C(NC[C@H](O)CO)c1ncncc1Nc1ccccc1F here?
**A.** > 1000 nM

**Q.** Which results are given for O=c1c2c(Nc3ccc(I)cc3F)cncc2cnn1C[C@H](O)CO?
**A.** microsomal CLint [2]: 1.25 µL/min/mg; Cmax [3]: 1080 ng/mL; inhibition (INH) [4]: Not Active; bioavailability [5]: 43%; half-life [6]: 3.11 h; Cmax [7]: 117 ng/mL; Activity (Mus musculus): Non-toxic; half-life [8]: 5.56 h; microsomal CLint [9]: 2.38 µL/min/mg; AUC [10]: 4890 ng·h/mL; half-life [11]: 4.88 h; fraction unbound [12]: 0.033; AUC [13]: 1190 ng·h/mL; inhibition in vivo at 3 mg/kg (COLO 205): 59.5%; AUC [14]: 510 ng·h/mL

**Q.** What does the source list for Cn1c(=O)c(F)c(Nc2ccc(I)cc2F)c2c(=O)n(C[C@@H](O)CO)cnc21 [TAK-733]?
**A.** IC50 [15]: 6.92 nM; IC50 [1]: 1.79 nM
